Inconclusive results are not listed.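 The calls were made as follows, unless noted: active = RAM network inhibition above 8.4% in each of two replicates, 3 SD over the compound average; inconclusive = above 8.4% inhibition in only one replicate; inactive = 8.4% inhibition or less in each replicate.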
How the values were obtained:
[1] = S. cerevisiae growth inhibition in permissive medium (OD615), pilot counter-assay for S. cerevisiae lifespan shortening project, permissive growth control (AID 705;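 active = growth inhibition above 25% in both replicates, a cutoff set 3 SD above the mean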); conditions: OD615, 24 h, at 10 µM, hits give high values
Procedure, shortened: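 System: engineered DeaD yeast; Medium: permissive raffinose/galactose medium; Compound dosing: 10 µM single dose, 0.25% DMSO; Incubation: 4 h cell pre-growth, 24 h exposure at 30 °C; Technique: OD at 615 nm; Evaluation: growth inhibition from lowered OD615 after 24 h.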

[2] = S. cerevisiae growth inhibition in restrictive medium, OD615, pilot screen, restrictive growth control, yeast lifespan reduction project (AID 706;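 active = growth inhibition above a set limit, 3 SD over mean compound inhibition, in both replicates, cut at about 43% in these data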;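 also: modified DeaD lifespan yeast strain shifted to restrictive glucose medium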); conditions: OD615, 48 h, at 10 µM, hits give high values
Procedure, shortened: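 Material: modified S. cerevisiae; buffer or medium: CSMM-D glucose medium; doses: one concentration, 10 µM final, 0.25% DMSO; incubation: 48 h compound exposure at 30 °C; detection: optical density at 615 nm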

[3] = doxorubicin toxicity protection in MRP-1 cells – H69AR cells, CellTiter-Glo, duplicate, MRP-1 activator project, pilot screen (AID 807;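 active = viability increase at or above a cutoff of the median across tested compounds plus 3 SD, cut at about 8.5% in these data, passing the limit was not always enough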;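 also: compound pretreatment 18-22 h then 72 h combined with doxorubicin; 0% = doxorubicin alone and 100% = vehicle without doxorubicin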); conditions: H69AR viability with doxorubicin, CellTiter-Glo luminescence; at 10 µM; hits give high values
[4] = viability of HCT116 without oncogenic beta-catenin – human colon tumor cells, pilot screen (AID 823;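 active = cell viability at or below a set limit in both duplicate runs, the limit being the all-compound median minus 4 SD, cut at about 23% in these data, passing the limit was not always enough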;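 also: 0% = wells killed by 20 µM Hyamine and 100% = untreated DMSO cell wells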); conditions: HCT116 beta-catenin knockout viability, CellTiter-Glo, 60 h; at 10 µM; hits give low values
[5] = viability of PTEN-null HCT116 cells – cell-based, HCT116 clonal line, CellTiter-Glo, pilot screen (AID 824;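 active = viability at or below 27.92% in each of two runs, the all-compound median minus 4 SD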;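 also: 0% = 20 µM Hyamine control and 100% = vehicle cell control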); conditions: HCT116 PTEN-deleted viability, 60 h, at 10 µM, hits give low values
[6] = RAM pathway blockade in budding yeast – dse1pr::URA3 reporter, 5-FOA selection, pilot screen (AID 869;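 active = inhibition over a set limit, the all-compound mean plus 3 SD, in both replicate runs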;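 also: 0% = DMSO wells with no growth and 100% = 10 µM 1-NA-PP1 with full growth; RAM network block rescues cells from 5-FOA so hits raise OD615 growth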); conditions: S. cerevisiae dse1pr::URA3 5-FOA growth, OD615, 2 d; at 10 µM; hits give high values; strain carries analog-sensitive mutant Cbk1 kinase
[7] = RAM signaling pathway blockade in yeast – S. cerevisiae, Pdr1DBD-CYC8 efflux-inhibited sensitized strain, primary screen (AID 1298);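 also: 0% = DMSO untreated cells without growth and 100% = 10 µM 1-NA-PP1 full growth; higher means more yeast growth rescued from 5-FOA killing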; conditions: S. cerevisiae cbk1-as DSE1-URA3 strain, 5-FOA growth OD615, 2 d; at 50 µM; hits give high values

O=C(O)c1ccc(NS(=O)(=O)c2ccc3c(c2)OCCO3)cc1
inactive: growth inhibition [1] 4.96% | growth inhibition [2] -3.53% | viability increase [3] 0.04% | viability [4] 107% | viability [5] 108% | inhibition [6] 0.975% | RAM network inhibition [7] 1.55%

CCSc1nnc(NC(=O)c2ccccc2)s1
inactive: growth inhibition [1] -19.1% | growth inhibition [2] 0.02% | viability increase [3] 1.94% | viability [4] 95.2% | viability [5] 98.7% | inhibition [6] 1.25% | RAM network inhibition [7] 4.7%

COC(=O)C1=CN(CC2CCCO2)C=C(C(=O)OC)C1c1ccsc1 (stereo unspecified)
inactive: growth inhibition [1] -22.4% | growth inhibition [2] -3.27% | viability increase [3] -4.97% | viability [4] 92.1% | viability [5] 97.5% | inhibition [6] 0.125% | RAM network inhibition [7] 4.53%

O=C(OCCN(C1=NS(=O)(=O)c2ccccc21)c1ccc(Cl)cc1)c1ccco1
inactive: growth inhibition [1] -15.9% | growth inhibition [2] -5.49% | viability increase [3] -5.7% | viability [4] 82.2% | viability [5] 91.5% | inhibition [6] 1.44% | RAM network inhibition [7] 4.02%

CCCCSc1nc(N)c(NC(=O)c2ccco2)c(=O)[nH]1
inactive: growth inhibition [1] -12.7% | growth inhibition [2] -14.2% | viability increase [3] -2% | viability [4] 101% | viability [5] 93.4% | inhibition [6] 1.58% | RAM network inhibition [7] 0.8%

CC(C)OCCCNC(=O)c1cc2c(=O)n(C)c3ccccc3c2n1C
inactive: growth inhibition [1] 0.55% | growth inhibition [2] -0.705% | viability increase [3] -2.09% | viability [4] 103% | viability [5] 97% | inhibition [6] 0.185% | RAM network inhibition [7] 3.23%

O=C(NC1CCCCCCC1)c1cnccn1
inactive: growth inhibition [1] 0.775% | growth inhibition [2] 10.4% | viability increase [3] -0.43% | viability [4] 103% | viability [5] 93.7% | inhibition [6] 1.72% | RAM network inhibition [7] 1.71%

COc1ccc(C2=CC(c3ccc(Cl)cc3)n3cnnc3N2)cc1OC (stereo unspecified)
inactive: growth inhibition [1] -1.79% | growth inhibition [2] 2.91% | viability increase [3] -2.06% | viability [4] 97.3% | viability [5] 87% | inhibition [6] 0.37% | RAM network inhibition [7] 0.78%

CCn1c2ccccc2c2cc(NC(=O)C3CCN(S(=O)(=O)c4cccs4)CC3)ccc21
inactive: growth inhibition [1] -8.9% | growth inhibition [2] -16.2% | viability increase [3] -5.99% | viability [4] 59.3% | viability [5] 66.2% | inhibition [6] 0.19% | RAM network inhibition [7] 4.66%

CCN1CCN(Cc2ccc(NC(=O)Nc3ccc(OC)cc3)cc2)CC1
inactive: growth inhibition [1] 5.68% | growth inhibition [2] 1.98% | viability increase [3] 0.19% | viability [4] 104% | viability [5] 108% | inhibition [6] 2.09% | RAM network inhibition [7] 1.09%

CCOC(=O)C(C)n1cnc2sc3c(c2c1=O)CCC3 (stereo unspecified)
inactive: growth inhibition [1] -8.5% | growth inhibition [2] -7.75% | viability increase [3] -1.76% | viability [4] 95.7% | viability [5] 99.6% | inhibition [6] 0.575% | RAM network inhibition [7] 1.15%

CC(=O)c1ccc(NC(=O)CSc2nc3nc(C)cc(C)n3n2)cc1
inactive: growth inhibition [1] -20.6% | growth inhibition [2] -8.37% | viability increase [3] -1.88% | viability [4] 101% | viability [5] 93.9% | inhibition [6] 2.34% | RAM network inhibition [7] 2.78%

COc1ccc(Cl)cc1N(CC(=O)N1CCN(Cc2ccccc2)CC1)S(C)(=O)=O
inactive: growth inhibition [1] -5.27% | growth inhibition [2] -11.1% | viability increase [3] -0.51% | viability [4] 95.9% | viability [5] 92.8% | inhibition [6] 1.38% | RAM network inhibition [7] 0.41%

Cc1ccc(C2=CC(c3ccc(N(C)C)cc3)n3nnnc3N2)cc1 (stereo unspecified)
inactive: growth inhibition [1] -10.6% | growth inhibition [2] 7.92% | viability increase [3] -4.61% | viability [4] 84% | viability [5] 77.3% | inhibition [6] 2.63% | RAM network inhibition [7] -0.47%

O=C(Nc1scc(-c2cccs2)c1C(=O)O)c1cccs1
inactive: growth inhibition [1] -11.8% | growth inhibition [2] -9.07% | viability increase [3] 3.64% | viability [4] 103% | viability [5] 105% | inhibition [6] 1.41% | RAM network inhibition [7] 0.42%

O=C(O)CN1C(=O)COc2cc(S(=O)(=O)N3CCCC3)ccc21
inactive: growth inhibition [1] 4.97% | growth inhibition [2] -0.475% | viability increase [3] 0.05% | viability [4] 94.8% | viability [5] 102% | inhibition [6] 0% | RAM network inhibition [7] 2.14%

Cc1ccc(-c2ccc(CCC(=O)O)n2CC(=O)O)cc1
inactive: growth inhibition [1] -3.08% | growth inhibition [2] -11.2% | viability increase [3] -1.34% | viability [4] 98.7% | viability [5] 107% | inhibition [6] 1.36% | RAM network inhibition [7] 1.3%

c1coc(C2Nc3ccccc3-c3nc4ccccc4n32)c1 (stereo unspecified)
inactive: growth inhibition [1] -27.2% | growth inhibition [2] -4.04% | viability increase [3] -4.32% | viability [4] 66.6% | viability [5] 68.1% | inhibition [6] 2.14% | RAM network inhibition [7] 8.31%

COc1ccc(OC)c2sc(NC(=O)C(C)C)nc12
inactive: growth inhibition [1] -15.2% | growth inhibition [2] -18% | viability increase [3] -1.14% | viability [4] 105% | viability [5] 92% | inhibition [6] 1.31% | RAM network inhibition [7] 9.63%

CC(=NCc1ccccc1)C1=C(O)COC1=O
inactive: growth inhibition [1] 5.52% | growth inhibition [2] 8.4% | viability increase [3] -1.47% | viability [4] 100% | viability [5] 92.7% | inhibition [6] 1.06% | RAM network inhibition [7] 4.28%

COc1ccc(Cl)cc1S(=O)(=O)N1CCN(C)CC1
inactive: growth inhibition [1] 1.3% | growth inhibition [2] -7.12% | viability increase [3] -2.26% | viability [4] 100% | viability [5] 86.8% | inhibition [6] 1.67% | RAM network inhibition [7] 5.97%

Cn1cc(S(=O)(=O)CC(=O)Nc2ccc3c(c2)OCO3)c2ccccc21
inactive: growth inhibition [1] -1.92% | growth inhibition [2] 4.48% | viability increase [3] -2.54% | viability [4] 95.9% | viability [5] 92.1% | inhibition [6] 0.5% | RAM network inhibition [7] 5.14%

CCOC(=O)C1CCN(C(=O)CS(=O)Cc2nc(-c3ccc(C)cc3)oc2C)CC1 (stereo unspecified)
inactive: growth inhibition [1] 1.66% | growth inhibition [2] 22.5% | viability increase [3] -3.68% | viability [4] 86.3% | viability [5] 84.6% | inhibition [6] 0.32% | RAM network inhibition [7] 7.5%
